Screens (PubChem)
The list is not random: actives were taken first. Their share in the collection is about 2%.
LGR2 antag = inhibitors of bursicon-induced LGR2 CRE-luciferase signal, primary screen, cell-based, HEK293, CRE-luciferase reporter, bursicon stimulation; inhibition, % at 9.99 µM; Drosophila bursicon receptor LGR2 (rickets); 380,000 compounds, 0.35% hits; bursicon-stimulated, 4 h;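 active means drop in luminescence signal, shown as inhibition above about 50% in the replicate tests, limit read from the data, passing the limit was not always enough; inconclusive means probably only some replicates passing the limit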;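 further: agonist challenge used bursicon conditioned medium at about half maximal strength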
TROY NFkB inh = inhibitors of TROY-driven NF-kB signaling, primary screen, Q293 LMP1-TROYcd cells, NF-kB luciferase, uHTS | 360,000 compounds, 0.98% hits | AID 1347056, 2019 | Q293 LMP1-TROYcd NF-kB luciferase reporter, 4 h | inhibition, % at 10 µM;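 active means compounds whose plate-normalised and pattern-corrected inhibition of the luciferase reporter signal at the single screening dose is 50% or more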
XiGFP reactiv = activators of inactive X chromosome reactivation, primary screen, imaging, XiGFP fibroblasts, GFP high-content imaging, set 2; XiGFP mouse fibroblasts, % GFP-positive cells imaging, 3 d; cells co-treated with 5-aza-dC sensitizer; scaled so ellipticine positive control = 100%; activation, % at 7.58 µM; 360,000 compounds, 0.055% hits; AID 743238, 2013;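 active means mean normalized replicate activation at least 10% and every replicate at or above 10%; inconclusive means only one of the two criteria met; inactive means mean below 10% and not all replicates reach 10%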;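 further: 0% = median of on-plate neutral control wells and 100% = ellipticine 6 µM median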
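material = 68-5-11 XiGFP fibroblast line | medium = DMEM plus 5-aza-dC sensitizer | schedule = 3 days compound exposure | benchmarks = positive control ellipticine, 6 µM final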
CaV13 ICDI inh = Disruptors of the CACNA1D IQ motif to Ca2+-dependent inactivation inhibitor domain association, primary screening, Förster resonance energy transfer in intact living …. 340,000 compounds, 0.098% hits. inhibition, % at 12.3 µM. AID 743397. HEK cells, CFP/YFP FRET ICDI-IQ, plate reader, 10 min; percent FRET-ratio fall versus neutral wells;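 active means mean replicate inhibition of at least 30% and at least 1% of replicates passing that level; inconclusive means only one of the two criteria is met; inactive means neither criterion is met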;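 further: 0% = median of the neutral control wells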
TWEAK-Fn14 inh = inhibitors of TWEAK-Fn14 signaling, primary screen, luciferase reporter cells, uHTS; TWEAK-stimulated Fn14 reporter cells, luciferase luminescence, 8 h; AID 1159606, 2016; 360,000 compounds, 2% hits; inhibition, % at 10 µM; in the data active means inhibition above about 50%
Active calls of the source: *; ? = inconclusive; nt = not tested or not shown.

SMILES	LGR2 antag	TROY NFkB inh	XiGFP reactiv	CaV13 ICDI inh	TWEAK-Fn14 inh
O=c1cc(Nc2ccc3c(c2)OCCO3)[nH]c(=O)n1C1CCCCC1	-11.2	14.3	nt	-3.9	36.0
Cc1nc(-c2ccc(C(=O)Nc3ccc(F)cc3)cc2)cs1	-0.6	-35.6	-0.2	-15.1	35.9
CCc1ccn2cc(-c3cc(-c4ccccc4)no3)nc2c1	102.9*	86.8*	-0.1	-3.9	105.7*
CCN(CC)S(=O)(=O)c1ccc(NC(=O)c2cc(-c3cccs3)nc3ccccc23)cc1	nt	-3.3	0.3	-15.9	17.4
Cc1ccc(-n2nc3ccc(N)cc3n2)c(C)c1	-51.0	-8.9	0.0	-0.7	86.7*
Cc1ccc(C(=O)Nc2nc(-c3ccco3)c(-c3ccco3)s2)o1	-11.1	-6.8	0.0	-3.9	82.6*
COc1ccc(C(=O)N/C(N)=N/c2nc3ccccc3o2)cc1	nt	-12.7	nt	-5.2	-6.9
O=C(CCl)N=c1sccn1Cc1ccc(Cl)cc1Cl	nt	21.2	1.1	-4.6	55.0*
COc1ccc(C(=O)Nc2ccc3c(c2)OCCO3)cc1	nt	26.6	nt	nt	50.2*
CNC(=O)c1ccc(S(=O)(=O)c2ccc(Cl)cc2)c(NC(C)=O)c1	0.5	21.0	0.2	-20.6	14.0
O=C(Nc1ccc(N2CCN(C(=O)c3ccccc3)CC2)c(Cl)c1)c1ccc(Br)o1	88.9*	28.3	nt	-6.8	38.0
CN(C)CCCNc1cc(O)c2ncccc2c1	96.9*	-33.3	0.0	-12.5	6.0
COc1ccc(-c2cc(C(=O)N3CCCC3)no2)cc1	74.7*	58.6*	0.3	-3.3	57.1*
O=C(CCCSc1nc(-c2ccco2)cc(C(F)(F)F)n1)NCC1CCCO1 (configuration not stated)	nt	nt	nt	nt	70.5*
C[C@H]1CN([C@@H](C)CO)C(=O)c2cccc(NS(C)(=O)=O)c2O[C@H]1CN(C)S(=O)(=O)c1cccs1	-10.4	nt	-1.2	nt	nt
c1ccc(COc2cccc(-c3cc4nc(NCCc5ccncc5)ccn4n3)c2)cc1	45.5	40.4	0.1	-5.0	61.0*
Cc1ccc(S(=O)(=O)NC(CC(=O)O)c2ccco2)cc1 (configuration not stated)	-11.0	2.1	nt	-6.6	0.2
C=C1CC2(OC1=O)c1ccccc1CCc1ccccc12	75.9*	50.9*	0.0	-14.8	34.0
O=C(NC1CC1)c1cccc2c1C(=O)c1ccc(N3CCC(Cc4ccccc4)CC3)cc1S2(=O)=O	30.9	29.6	0.0	-39.6	63.5*
Cc1ccsc1C1C(C#N)=C(N)Oc2n[nH]c(C)c21 (configuration not stated)	9.3	6.1	-0.1	-7.2	61.1*
O=C(O)COc1ccccc1/C=N/NC(=O)CSc1nc2ccccc2s1	-2.6	6.5	0.0	2.7	17.9
C[C@@H]1CCCCO[C@H](CN(C)Cc2ccccc2)[C@H](C)CN([C@H](C)CO)C(=O)c2cc(NC(=O)c3ccccc3)ccc2O1	18.9	nt	-0.1	nt	nt
O=C(Nc1ccccc1F)N1CC(=O)N2[C@@H](CO)[C@H](c3ccc(C#Cc4ccccc4)cc3)[C@@H]2C1	18.3	nt	0.1	nt	nt
COc1ccc(-c2nc3ccccc3s2)cc1O	nt	68.0*	nt	-5.7	98.8*
Cc1ccc(C(NC(=O)NC(C)c2ccccc2)C(Cl)(Cl)Cl)cc1F (configuration not stated)	?	58.4*	nt	-9.2	55.3*
SMILES	LGR2 antag	TROY NFkB inh	XiGFP reactiv	CaV13 ICDI inh	TWEAK-Fn14 inh
Cc1cccc(OCC(=O)Nc2cc(S(=O)(=O)N3CCCCC3)ccc2N2CCN(C)CC2)c1	21.5	85.1*	0.0	10.2	15.3
Cc1ccc(S(=O)(=O)Nc2ccc3c(c2)C(=O)N([C@@H](C)CO)C[C@H](C)[C@@H](CN(C)CC2CCCCC2)OCCCC[C@H](C)O3)cc1	8.4	nt	0.4	nt	nt
O=C1C=C(Nc2ccc(Cl)cc2)CC(c2ccco2)C1 (configuration not stated)	nt	nt	nt	-4.4	55.9*
Cc1c(CCC(=O)N2CCC[C@H]2C(=O)O)c(=O)oc2cc3oc4c(c3cc12)CCCC4	nt	-1.2	nt	nt	75.8*
Cc1nn(-c2ccccc2)c(Cl)c1/C=C1\SC(=S)NC1=O	nt	51.3*	nt	nt	29.9
C[C@@H]1CCCCO[C@H](CN(C)C(=O)C2CCCCC2)[C@H](C)CN([C@@H](C)CO)C(=O)c2cc(NC(=O)C3CCCCC3)ccc2O1	20.5	nt	-0.9	nt	nt
O=C(N/N=C1\CCc2ccccc21)c1ccccc1Cl	-30.0	-34.8	0.0	7.4	-11.9
CC(=O)c1ccc(OCCCC(=O)Nc2ccc(C)c(S(=O)(=O)N3CCCCC3)c2)cc1	-8.3	35.9	0.1	-4.1	51.0*
Cc1sc(NC(=O)CCCC(=O)O)c(C(N)=O)c1-c1ccccc1	27.0	-4.2	0.0	-6.7	52.5*
C[C@@H](NC(=O)C[C@@H]1C=C[C@H](NC(=O)CN2CCOCC2)[C@@H](CO)O1)c1ccccc1	-2.6	nt	0.1	nt	nt
COc1ccc2c3c(n(C)c2c1)[C@H](CO)N(S(C)(=O)=O)CC31CN(C(=O)C2CCCC2)C1	22.4	nt	0.2	nt	nt
C[C@@H]1CCCCO[C@@H](CN(C)Cc2ccc3c(c2)OCO3)[C@H](C)CN([C@H](C)CO)C(=O)c2cc(NS(=O)(=O)c3ccc(Cl)cc3)ccc2O1	-6.7	nt	0.2	nt	nt
COc1cccc2sc3ccc(NCCC4CCCN4C)cc3c(=O)c12 (configuration not stated)	-29.4	-5.0	0.2	-37.9	7.8
CC(NS(=O)(=O)c1ccc(Br)cc1)C(=O)NCCc1ccccc1 (configuration not stated)	5.1	56.8*	0.2	-3.7	-2.2
C=CCn1cc(/C=N/Nc2nc3ccccc3[nH]2)c2ccccc21	-11.6	12.6	1.5	-2.5	53.0*
CC(C)c1ccc(C(O)Cc2nc3ccccc3n2C)cc1 (configuration not stated)	-47.0	48.7	-0.1	-14.0	31.2
COc1ccc(NC(=O)c2cc3c(-c4ccc(OC)c(OC)c4)nn(C)c3s2)cc1OC	nt	-50.5	nt	-4.5	58.4*
O=C(Cc1coc2cc3c(cc12)CCC3)OCC(=O)N1CCCC1=O	1.6	59.1*	-0.1	4.3	82.9*
Cc1ccn2c(c1)nc(=S)n2C(=O)c1ccccc1	nt	74.2*	0.1	-12.7	98.4*
Cc1c(Br)c(=O)oc2c(C)c(O)ccc12	4.7	54.1*	0.4	-18.5	46.1
